{
  "source": "ChEMBL document CHEMBL4219235",
  "about": "“Novel fatty acid chain modified GLP-1 derivatives with prolonged in vivo glucose-lowering ability and balanced glucoregulatory activity” (Bioorg Med Chem, 2018)",
  "key": {"[1]": {"tested_on": "Mus musculus", "test": "Hypoglycemic activity in STZ-induced diabetic Kunming mouse model assessed as time required to reduce blood glucose level of […] at 25 nmol/kg, ip administered as single dose", "format": "functional", "in_short": "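Non-fasted STZ-diabetic Kunming mice with free access to food and water received a single i.p. injection (25 or 150 nmol/kg) or saline; n = 6/group. Blood glucose was followed over time.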"}, "[2]": {"tested_on": "Mus musculus", "test": "Antidiabetic activity in STZ/diet-induced obese C57BL/6 mouse assessed as reduction in cumulative food intake at 25 nmol/kg, ip administered daily for 4 weeks measured daily during compound dosing relative to control", "format": "functional", "design": "scale not given: the % may be the effect or the level left", "in_short": "(§1)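 Male C57BL/6J DIO mice on high-fat diet were treated for 4 weeks with saline as control; LFD-fed mice (n = 6/group) were used as normal reference. Water intake, food intake and body weight were recorded daily. Terminal serum leptin and adiponectin were measured by ELISA. TC, TG, HDL, LDL, ALT and AST were measured on a clinical chemistry analyzer.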"}, "[3]": {"tested_on": "Mus musculus", "test": "Antidiabetic activity in STZ/diet-induced obese C57BL/6 mouse assessed as reduction in cumulative water intake at 25 nmol/kg, ip administered daily for 4 weeks measured daily during compound dosing relative to control", "format": "functional", "design": "scale not given: the % may be the effect or the level left", "in_short": "as §1"}, "[4]": {"tested_on": "Mus musculus", "test": "Antidiabetic activity in STZ-induced diabetic Kunming mouse model assessed as fasting blood glucose level at 25 nmol/kg, ip administered once daily for 3 weeks measured at 5 days interval for 21 days during compound dosing (reference value: […])", "format": "functional", "in_short": "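STZ diabetes induced with 40 mg/kg/day i.p. for 5 consecutive days after overnight fasting. Mice with fasting glucose ≥11.1 mM were grouped by matched body weight and dosed 25 nmol/kg i.p. once daily for 3 weeks; saline served as control. Fasting plasma glucose was measured every five days, and HbA1c at day 24; n = 6/group.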"}, "[5]": {"tested_on": "Mus musculus", "test": "Antidiabetic activity in STZ/diet-induced obese C57BL/6 mouse assessed as reduction in serum ALT level at 25 nmol/kg, ip administered daily for 4 weeks measured post last dose", "format": "functional, organism-based", "in_short": "as §1"}, "[6]": {"tested_on": "Mus musculus", "test": "Antidiabetic activity in STZ/diet-induced obese C57BL/6 mouse assessed as reduction in size of white adipocytes at 25 nmol/kg, ip administered daily for 4 weeks measured post last dose", "format": "functional, organism-based"}, "[7]": {"tested_on": "Rattus norvegicus", "test": "Antidiabetic activity in Sprague-Dawley rat assessed as reduction in blood glucose AUC at 25 nmol/kg, ip treated 30 mins prior to glucose challenge measured at 15 mins interval for 180 mins by OGTT", "format": "functional, organism-based"}, "[8]": {"tested_on": "Mus musculus", "test": "Antidiabetic activity in STZ/diet-induced obese C57BL/6 mouse assessed as reduction in food intake at 25 nmol/kg, ip measured after 6 hrs relative to control", "format": "functional", "design": "scale not given: the % may be the effect or the level left", "in_short": "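Acute study in fasted mice given an i.p. dose; food intake was measured at 6 h after administration.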"}, "[9]": {"tested_on": "Mus musculus", "test": "Hypoglycemic activity in STZ-induced diabetic Kunming mouse model assessed as time required to reduce blood glucose level of […] at 150 nmol/kg, ip administered as single dose", "format": "functional", "in_short": "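Non-fasted STZ-diabetic Kunming mice with free access to food and water received a single i.p. injection (25 or 150 nmol/kg) or saline; n = 6/group. Blood glucose was followed over time. Euglycemic duration was defined as time below 8.35 mmol/L, and glucose AUC0–36h was calculated.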"}, "[10]": {"test": "Stability of the compound in Sprague-Dawley rat plasma by LC-MS/MS analysis", "format": "ADME, cell-free", "in_short": "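Compounds were incubated in plasma from adult male SD rats at 37 °C for up to 72 h. Samples at each time point underwent solid-phase extraction and LC-MS/MS analysis to follow degradation and derive half-life.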"}, "[11]": {"tested_on": "Mus musculus", "test": "Antidiabetic activity in STZ/diet-induced obese C57BL/6 mouse assessed as reduction in serum total cholesterol level at 25 nmol/kg, ip administered daily for 4 weeks measured post last dose", "format": "functional, organism-based", "in_short": "as §1"}, "[12]": {"tested_on": "Mus musculus", "test": "Antidiabetic activity in STZ/diet-induced obese C57BL/6 mouse assessed as reduction in serum leptin level at 25 nmol/kg, ip administered daily for 4 weeks measured post last dose", "format": "functional", "in_short": "as §1"}},
  "note": "Active and inactive are the calls of the source.",
  "data": [
    {"smiles": "CC[C@H](C)[C@H](NC(=O)[C@H](Cc1ccccc1)NC(=O)[C@H](CCC(=O)O)NC(=O)[C@H](CCCCN)NC(=O)[C@H](C)NC(=O)[C@H](C)NC(=O)[C@H](CCC(N)=O)NC(=O)CNC(=O)[C@H](CCC(=O)O)NC(=O)[C@H](CC(C)C)NC(=O)[C@H](Cc1ccc(O)cc1)NC(=O)[C@H](CO)NC(=O)[C@H](CO)NC(=O)[C@@H](NC(=O)[C@H](CC(=O)O)NC(=O)[C@H](CO)NC(=O)[C@@H](NC(=O)[C@H](Cc1ccccc1)NC(=O)[C@@H](NC(=O)CNC(=O)[C@H](CCC(=O)O)NC(=O)CNC(=O)[C@@H](N)Cc1cnc[nH]1)[C@@H](C)O)[C@@H](C)O)C(C)C)C(=O)N[C@@H](C)C(=O)N[C@@H](Cc1c[nH]c2ccccc12)C(=O)N[C@@H](CC(C)C)C(=O)N[C@H](C(=O)N[C@@H](CCCCN)C(=O)NCC(=O)N[C@@H](CCCNC(=N)N)C(=O)N[C@@H](CSC1CC(=O)N(CCCCCCCCCCCC(=O)O)C1=O)C(N)=O)C(C)C", "note": "(some centres not stated)", "values": [
      {"measurement": "Time", "setting": "[1]", "value": 9.7, "unit": "h"},
      {"measurement": "Activity", "setting": "[2]", "value": 24.9, "unit": "%"},
      {"measurement": "Activity", "setting": "[3]", "value": "<=33.5%"},
      {"measurement": "Activity", "setting": "[4]", "value": "1.07e+07", "unit": "nmol/L"},
      {"measurement": "Activity", "setting": "[5]", "value": "Active"},
      {"measurement": "Activity", "setting": "[6]", "value": "Active"},
      {"measurement": "Activity", "setting": "[7]", "value": "Active"},
      {"measurement": "Activity", "setting": "[8]", "value": "<=34.5%"},
      {"measurement": "Time", "setting": "[9]", "value": 11.5, "unit": "h"},
      {"measurement": "Stability", "setting": "[10]", "value": "Stable"},
      {"measurement": "Activity", "setting": "[11]", "value": "Active"},
      {"measurement": "Activity", "setting": "[12]", "value": 2.5, "unit": "ng/mL"}
    ]}
  ]
}
